# Assay outcomes from PubChem BioAssay.
# Compounds with a hit are over-represented: about 3.3% of the library has one in this group of screens.
# NRP1-CendR mod – modulators of CendR peptide binding to NRP-1, primary screen, biochemical, fluorescence polarization, uHTS; Neuropilin-1 (Homo sapiens), O14786; FAM-RPARPAR peptide binding to NRP-1; inhibition, % at 25 µM; 0.85% of 360,000 active;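 active means inhibition or corrected inhibition above about 18%, plus a signal ratio from 0.5 to 1.5, limit read from the data, passing the limit was not always enough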
# Arr AP2 block – inhibitors of beta-arrestin/AP2 binding, primary screen, biochemical, GPCR trafficking, flow cytometry; FITC-arrestin peptide / GST-AP2 beads; AP2 beta2 appendage carries R879A mutation; inhibition, % at 10 µM; beta-arrestin 1 C-terminal peptide binding to AP2 beta2-adaptin appendage (human); 0.31% of 340,000 active; AID 504490, 2011;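 active means inhibition above a set limit, near 3 SD of compounds lacking own fluorescence, cut at about 54% in these data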;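 further: plate controls were DMSO wells for no effect and 5 µM unlabelled arrestin peptide for full effect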
#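 Test system: GST-tagged AP2 beta2-adaptin appendage (R879A) on 4 µm glutathione beads; also added: fluorescein-tagged arrestin peptide at 50 nM final; timing: 12 min plus 1 h, RT; signal: flow cytometry, FL1 (488/535 nm); read-out: percent drop in bead-associated FITC signal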
# M18AAP inhibitor – PfM18AAP inhibitors, malaria aminopeptidase, primary screen, biochemical, QFRET, recombinant enzyme; M18 aspartyl aminopeptidase (Plasmodium falciparum 3D7); H-Glu-NHMec fluorogenic cleavage; inhibition, % at 7.35 µM; 1.2% of 290,000 active; AID 1822, 2009;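 active means inhibition above the campaign mean inhibition over all tested compounds plus 3 SD, cut at about 28% in these data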;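 further: 0% = plate median of test compound wells and 100% = 2 mM ZnCl2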
# sPLA2-III inh – human group III sPLA2 inhibitors, primary screen, biochemical, QFRET, BODIPY PC-A2 liposome substrate; Group 3 secretory phospholipase A2 (Homo sapiens), Q9NZ20; QFRET BODIPY PC-A2 liposome hydrolysis, fluorescence; inhibition, % at 12.2 µM; 0.56% of 370,000 active; AID 743126, 2013;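 active means inhibition above mean plus 3 SD of compounds lying within the high and low control bounds, cut at about 19% in these data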;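 further: 0% = median of test compound wells and 100% = no enzyme DMSO wells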
# Target sequence (Q9NZ20 whole entry, looked up): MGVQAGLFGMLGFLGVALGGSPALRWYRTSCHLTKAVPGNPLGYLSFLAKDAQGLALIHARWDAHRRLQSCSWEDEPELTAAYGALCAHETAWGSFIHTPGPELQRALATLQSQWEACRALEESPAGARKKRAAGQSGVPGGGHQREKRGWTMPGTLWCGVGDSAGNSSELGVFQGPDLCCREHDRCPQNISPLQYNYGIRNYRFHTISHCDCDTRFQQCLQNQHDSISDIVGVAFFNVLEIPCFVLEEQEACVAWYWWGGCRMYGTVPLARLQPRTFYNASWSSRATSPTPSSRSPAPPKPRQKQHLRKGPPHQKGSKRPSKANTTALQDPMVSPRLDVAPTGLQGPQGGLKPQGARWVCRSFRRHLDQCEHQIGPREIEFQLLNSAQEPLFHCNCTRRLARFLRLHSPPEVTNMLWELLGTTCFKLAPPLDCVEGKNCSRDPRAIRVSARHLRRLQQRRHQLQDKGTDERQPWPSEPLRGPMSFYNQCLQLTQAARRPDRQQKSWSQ
# m5-HT2A agonist – mouse Htr2a agonists via beta-arrestin recruitment, primary screen, cell-based, luminescence. CHO-K1 mHTR2A beta-arrestin complementation; percent of 30 µM serotonin response. activation, % at 7.6 µM. 0.66% of 360,000 active. AID 624169, 2012;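 active means activation above a run cutoff, the mean activation of all tested compounds plus 3 SD, cut at about 14% in these data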;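 further: 0% = plate median of compound wells and 100% = 30 µM serotonin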
# Lipid droplet – inhibitors of hepatocyte lipid droplet formation, primary screen, imaging, high-throughput imaging, BODIPY stain | AML12 mouse hepatocytes, oleate lipid droplets | inhibition, % at 6.5 µM | 0.4% of 240,000 active;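 active means lipid droplet intensity inhibited by at least 50%, with more than 500 cells counted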
#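 Material: mouse AML12 hepatocyte cell line, fixed after treatment; Timing: compound with oleate, overnight; Technique: high-content imaging of BODIPY-stained droplets and DAPI nuclei; Probe or stimulus: oleate, 100 µM final; Dosing: compound at 6.5 µM only.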
# Hep lipid conf – hepatocyte lipid droplet accumulation inhibitors, confirmation, imaging, AML12 mouse hepatocytes, single concentration, high-content. shares compounds with Lipid droplet. BODIPY lipid droplet imaging; droplets induced with 100 µM oleic acid. inhibition, % at 5.2 µM. 65% of 870 active;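 active means inhibition of lipid droplet metric at least 50%, with more than 300 cells in each of four replicates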;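 further: plate controls were DMSO with oleic acid for no effect and 5 µM Triacsin-C for full effect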
# AML12 cytotox – AML12 hepatocyte cytotoxicity, counter-screen for hepatic lipid droplet formation project, imaging, DAPI nuclear morphology imaging. shares compounds with Lipid droplet. AML12 mouse hepatocytes; stronger effect = higher value; cells fed 100 µM oleate overnight. z-score at 5 µM. 3% of 870 active. AID 463200, 2010; in the data active means z-score above about 6.3;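 further: compound exposure lasted overnight at 37 °C before fixation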
# AML12 tox conf – AML12 hepatocyte cytotoxicity, confirmation, cytotoxicity control for hepatic lipid droplet formation project, cell-based, single concentration; shares compounds with Lipid droplet; AML12 mouse hepatocyte viability, ATP luminescence; cells loaded with 100 µM oleic acid; cytotoxicity, % at 50 µM; 530 tested, under 10 active;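 active means cytotoxicity above 50% in each of four replicates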;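 further: compound exposure lasted overnight at 37 °C before the ATP read; 0% = DMSO-treated cells and 100% = wells with no cells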
# * hit, by the source's call; nt = no result given.
SMILES,NRP1-CendR mod,Arr AP2 block,M18AAP inhibitor,sPLA2-III inh,m5-HT2A agonist,Lipid droplet,Hep lipid conf,AML12 cytotox,AML12 tox conf
CC(C)(C)C(=O)/C=c1\[nH]c(=O)/c(=C\c2ccc(F)cc2)s1,-14,-8,4,-6,-3,67*,98*,0.89,6
COc1ccc(C(=O)OC(C)C(=O)NC(C)CCc2ccccc2)cc1OC (stereo not given),4,-14,-1,-6,0,103*,107*,-0.018,14
COC(=O)C1=C(C)N(C)C(=NCc2ccc(C(F)(F)F)cc2)NC1c1cccc(Cl)c1 (stereo not given),nt,nt,nt,-14,nt,nt,nt,nt,nt
COc1ccccc1NC(=O)C1CCN(C(=O)NCc2ccccc2)CC1,11,8,-2,1,6,51*,80*,-0.54,3
c1ccc2c(c1)CCCC2C1=NCCN1 (stereo not given),3,5,-6,2,-4,53*,21,-0.056,nt
COc1ccccc1NC(=O)Cc1nnc(SCC(=O)Nc2ccccc2F)n1C,4,3,6,0,-1,2,nt,nt,nt
COc1c([N+](=O)[O-])cc(C(=O)NNC(=O)c2ccc(C)cc2)cc1[N+](=O)[O-],4,1,3,-2,-1,56*,32,0.11,nt
CCOC(=O)C1CCN(C(=O)C2(NC(=O)Nc3ccccc3C)CCCCC2)CC1,16,2,-10,2,-6,81*,98*,-0.28,5
O=c1n(Cc2ccccc2)c(O)c2n1Cc1ccccc1N=C2c1ccccc1,18,nt,nt,4,-1,nt,nt,nt,nt
COc1ccc(NC(=O)COC(=O)/C=C/C(=O)OCC(=O)Nc2ccc(OC)c(Cl)c2)cc1Cl,-4,6,-11,0,4,63*,22,-0.24,nt
NNc1nc2ccc(Cl)cc2s1,4,-9,10,1,1,-3,nt,nt,nt
CCCC(=O)c1c[nH]c(C(=O)NCc2cccnc2)c1,3,7,3,2,-2,5,nt,nt,nt
Cn1nccc1C(=O)Nc1sc2c(c1C(N)=O)CCCC2,-2,7,2,-4,-1,0,nt,nt,nt
Cc1onc(C(=O)N2CCN(C(c3ccccc3)c3ccccc3)CC2)c1Br,nt,nt,nt,-3,nt,nt,nt,nt,nt
COc1cccc(CNC(=O)CCNC(=O)C2CCN(S(=O)(=O)c3ccccc3)CC2)c1,10,-19,1,-3,4,60*,81*,-0.74,13
COc1cccc(CNC(=O)[C@H]2CCCN2C(=O)[C@H]2CCCN2C(=O)c2cccc(OC)c2)c1,nt,nt,nt,4,nt,nt,nt,nt,nt
COC(=O)[C@]1(Sc2ccc(C)cc2)CC(=O)N[C@@H]1c1ccco1,-11,nt,nt,8,3,nt,nt,nt,nt
O=S1(=O)CC2c3ccc(F)cc3CN2CN1Cc1ccc(F)cc1 (stereo not given),nt,nt,nt,-2,nt,nt,nt,nt,nt
N/C(=N/O)c1nc(N2CCCC2)nc(N(c2ccccc2)c2ccccc2)n1,2,-3,5,-1,-1,65*,107*,-0.9,8
COCCn1nnnc1CN(CCc1ccccc1)Cc1cc2cc(OC)ccc2[nH]c1=O,-16,22,2,-9,-4,nt,nt,nt,nt
CCOC(=O)[C@]12CCCCC/C=C\1N(Cc1ccc(OC)cc1)C(=O)[C@H]2CC(=O)NCCCCc1ccccc1,nt,nt,nt,-14,nt,nt,nt,nt,nt
COc1ccc(C2(c3ccc(OC)cc3)NC(=O)N(CC(=O)Nc3ccccc3C)C2=O)cc1,14,19,0,-23,7,60*,104*,-0.77,11
Cc1ccc(S(=O)(=O)NCc2ccc(C(=O)NC3CC3)cc2)cc1,-3,-13,-2,-5,-2,60*,63,0.074,8
COC(=O)Cc1nnn2c1[C@H](C)[C@H](c1ccccc1Br)OC[C@H](C)C2,nt,nt,nt,-6,nt,nt,nt,nt,nt
O=C(Nc1ccccc1)C1=C[C@@H](C2CCCCC2)C[C@@H](OCc2ccc(CO)cc2)O1,11,2,4,-23,4,53*,65*,-0.34,8
SMILES,NRP1-CendR mod,Arr AP2 block,M18AAP inhibitor,sPLA2-III inh,m5-HT2A agonist,Lipid droplet,Hep lipid conf,AML12 cytotox,AML12 tox conf
CCOC(=O)[C@]12CCC=C1N(Cc1ccccc1)C(=O)[C@H](CC(=O)NCCCCc1ccccc1)C2,-1,nt,nt,-19,-5,nt,nt,nt,nt
CCOc1ccc(C(=O)CCC(=O)NCC(=O)OCc2ccccc2)cc1OCC,-15,13,-9,4,10,93*,73*,-0.48,9
COc1ccc(-c2cnc(SCC(=O)Nc3nc(C(C)(C)C)cs3)n2Cc2ccco2)cc1,-29,5,4,-14,-7,64*,94*,1.4,-32
O=C(O)CCCNC(=O)CCCNC(=O)C(c1ccccc1)c1ccccc1,-1,-1,-6,13,3,9,nt,nt,nt
CCN(CC)c1nc(-c2ccccn2)nc(-c2ccccc2)c1C#N,0,11,-1,4,-4,20,nt,nt,nt
COc1ccc(-c2nc(NC(=O)Cn3ccc(C(F)(F)F)n3)sc2C)cc1,10,0,2,-9,0,68*,104*,-0.3,37
O=c1cc(CO)oc(CN2CCN(c3ccccc3)CC2)c1O,16,-3,18,12,0,nt,nt,nt,nt
COCc1[nH]nc2c1C(c1ccc(C)cc1)NC2=O (stereo not given),nt,nt,nt,7,nt,nt,nt,nt,nt
COc1ccc(C(C(=O)NC(C)(C)C)N(Cc2cccs2)C(=O)CCC(=O)Nc2cc(C)on2)cc1 (stereo not given),11,-6,-1,-15,1,107*,88*,-0.52,7
CCc1ccc(NC(=O)C(C)OC(=O)c2ccc(N3CCCC3)c([N+](=O)[O-])c2)cc1 (stereo not given),-13,16,-1,-5,2,92*,107*,-0.22,nt
